B1: sAPLP1: soluble APP-like protein 1, lacks a conserved ExD (protein)
chain: SLAGGSPGAAEAPGSAQVAGLCGRLTLHRDLRTGRWEPDPQRSRRCLRDPQRVLEYCRQMYPELQIARVEQATQAIPMERWCGGSRSGSCAHPHHQVVPFRCLPGEFVSEALLVPEGCRFLHQERMDQCESSTRRHQEAQEACSSQGLILHGSGMLLPCGSDRFRGVEYVCCPPPGTPDPSGTAVGDPSTRSWPPGSRVEGAEDEEEEESFPQPVDDYFVEPPQAEEEEETVPPPSSHTLAVVGKVTPTPRPTDGVDIYFGMPGEISEHEGFLRAKMDLEERRMRQINEVMREWAMADNQSKNLPKADRQALNEHFQSILQTLEEQVSGERQRLVETHATRVIALINDQRRAALEGFLAALQADPPQAERVLLALRRYLRAEQKEQRHTLRHYQHVAAVDPEKAQQMRFQVHTHLQVIEERVNQSLGLLDQNPHLAQELRPQIQELLHSEHLGPSELEAPAPGGSSEDKGGLQPPDSKDDTPMTLPKGSTEQDAASPEKEKMNPLEQYERKVNASVPRGFPFHSSEIQRDELAPAGTGVSRE
modifications: left off: Fc, end not stated, kept
B2: APP 17mer peptide (APP695 204-220AA) (peptide, UniProt P05067-4 204-220, looked up)
peptide: DDSDVWWGGADTDYADG
B3: sushi 1 domain of GABABR1a (Fc-tag enzymatically removed) (domain or fragment)
chain: TSEGCQIIHPPWEGGIRYRGLTRDQVKAINFLPVDYEIEYVCRGEREVVGPKVRKCLANGSWTDMDTPSRCVR
B4: sushi 1 peptide: sushi 1 domain of GABABR1a, recombinant (protein)
chain: B3 chain
modifications: left off: Fc, end not stated, kept
B5: APP 9mer peptide (APP695 residues 204-212) (peptide, UniProt P05067-4 204-212, looked up)
peptide: DDSDVWWGG

Legend:
[1] = tested on: cultured mouse hippocampal neurons (mEPSCs); test: mEPSC recording in cultured hippocampal neurons; type: cell-based; details: for reduction of mEPSC frequency: P < 0.001, 12-17 DIV; for effect on mEPSC frequency: acute application, Fc-tag enzymatically removed (ExD-AcD, sAPPαΔExD; n=17-20, N=3)
[2] = tested on: neurons lacking APP; App/Aplp1 dKO cultures (mIPSCs); test: mIPSC recording in neurons lacking APP / App/Aplp1 dKO cultures; type: cell-based, mouse
[3] = tested on: neurons lacking APP; App/Aplp1 dKO cultures (mEPSCs); test: mEPSC recording in neurons lacking APP / App/Aplp1 dKO cultures; type: cell-based, mouse
[4] = tested on: cultured mouse hippocampal neurons (mIPSCs); test: mIPSC recording in cultured hippocampal neurons; type: cell-based; details: for reduction of mIPSC frequency: acute, P < 0.001
Outline: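 Mouse hippocampal neurons in culture (12–17 DIV) were recorded for miniature currents, and mIPSCs were separated from mEPSCs by their decay kinetics. Frequency was compared between baseline and acute application of 250 nM test protein, or of 30 μM baclofen as GABABR agonist reference. n is cells.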

[5] = tested on: Schaffer collateral synapses, acute hippocampal slices; set-up: species or system mouse; details: for paired-pulse ratio (PPR): 1 μM protein, first 2 stimuli at 20, 50 and 100 Hz
Outline: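 Acute mouse hippocampal slices were pre-incubated 90 min with or without 1 μM test protein (Fc tag removed), with or without 10 μM CGP54626. fEPSPs were recorded in CA1 stratum radiatum on Schaffer collateral stimulation. Input/output: 0.1 Hz, 30–150 μA. Bursts at 20, 50 and 100 Hz were normalized to the first response peak. PPR used the first two pulses. n is slices. Means ± SEM.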

[6] = tested on: cultured hippocampal mouse neurons (presynaptic strength); test: FM1-43 presynaptic vesicle recycling in cultured hippocampal neurons; type: cell-based
Outline: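 Cultured mouse hippocampal neurons were loaded and unloaded with FM1–43 by a combined stimulation paradigm, before and after test protein (Fc tag enzymatically removed; dose series, 1 μM top). Presynaptic strength S = ΔF at individual boutons × density of FM+ boutons per image area. Antagonist arms were run with or without GABABR antagonist, normalized to control. N is independent experiments. Means ± SEM, one-way ANOVA with Tukey post hoc.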

[7] = target: sushi 1 domain of GABABR1a (Homo sapiens, UniProt Q9UBS5); test: Isothermal titration calorimetry; type: binding; details: ITC
Outline: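 Isothermal titration calorimetry was run between purified test protein and purified GABABR1a sushi 1 domain. Fc tags were enzymatically removed from both. The dissociation constant (KD) was derived from the titration.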

GABABR1b = test: Cell-surface binding assay, GABABR1b-expressing HEK293T cells; details: immunostaining, confocal, pDisplay vector, n=24
Outline: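 Fc-tagged test protein, affinity-purified from transfected HEK293T supernatants, was applied to HEK293T cells displaying the receptor ectodomain at the surface (pDisplay). Fc alone served as control. Bound protein was detected by immunostaining, imaged by confocal microscopy and quantified per cell. n is total cells from 3–4 independent experiments. Means ± SEM, two-way ANOVA with Bonferroni post hoc.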

GABABR2 = test: Cell-surface binding assay, GABABR2-expressing HEK293T cells; details: immunostaining, confocal, pDisplay vector, n=24
GABABR1a sushi 1 = test: Biolayer interferometry, sAPPα binding to immobilized sushi peptides; details: sAPPα Fc-tag enzymatically removed; immobilized Fc-tagged sushi peptides
App KO mice = details: cited from earlier work
[8] = tested on: synaptic transmission and plasticity; details: ref [16]–[19]; cited from earlier work
[9] = target: B3; test: ITC
[10] = target: sAPPα (Fc-tag enzymatically removed) (UniProt P05067-4 18-612); test: ITC
[11] = tested on: sAPPα-Fc binding to GABABR1a-expressing HEK293T cells; test: Competition of sAPPα-Fc binding to GABABR1a-expressing HEK293T cells; details: increasing concentrations of untagged sushi 1 peptide, excess; n=24-31
[12] = 30 μM baclofen, App/Aplp1 dKO vs WT cultures
[13] = 1 μM sAPPα, 90 min pre-incubation, 0.1 Hz, 30-150 μA

For NCC(CC(=O)O)c1ccc(Cl)cc1 (stereo not drawn) [baclofen, reference compound], which “reduction of mEPSC frequency” value ([1]; 30 μM baclofen, acute, n=14 cells) is on record?
The value was 63 ± 5%.

What about the “effect on mIPSC frequency in App/Aplp1 dKO cultures” value [2, 12] of the same molecule?
Its value is “similarly reduced mEPSC and mIPSC frequency”.

And the “effect on mEPSC frequency in App/Aplp1 dKO cultures” value [3, 12]?
Its value is “similarly reduced mEPSC and mIPSC frequency”.

What about the “reduction of mIPSC frequency” value ([4]; 30 μM baclofen, n=14 cells) of the same molecule?
The value was 62 ± 5%.

Which results are given for “sAPPαΔExD: sAPPα with deletion of the ExD”?
effect on mEPSC frequency [1]: had no effect; paired-pulse ratio (PPR) [5]: abolished the sAPPα-mediated effect; effect on the i/o curve with ExD deletion ([5]; sAPPαΔExD 1 μM): abolished the sAPPα-mediated effect on the i/o curve; decrease of total presynaptic strength with ExD deletion ([6]; sAPPαΔExD 1 μM, FM1-43): not observed; effect on mIPSC frequency ([4]; acute application): not sAPPαΔExD, reduced mIPSC frequency

For “residues 211–220: peptide of APP695 residues 211–220 (GGADTDYADG)”, which “binding affinity to sushi 1 (in words)” value ([7]; for ExD-AcD Fc-tag enzymatically removed) is on record?
Its value is “failed to bind sushi 1”.

For “sAPPβ: soluble APP ectodomain released by β-secretase”, which “effect on mEPSC frequency” value [1] is on record?
Its value is “similarly reduced mEPSC frequency”.

Which results are given for “sAPPα-Fc: recombinant sAPPα with C-terminal Fc-tag from transfected HEK293T supernatants”?
binding to GABABR1b-expressing cells (GABABR1b): not to GABABR1b-; binding to GABABR2-expressing cells (GABABR2): not to GABABR1b-, or GABABR2-, expressing cells

With “sAPPα: soluble APP ectodomain released by α-secretase; purified recombinant protein” as the molecule, how does the “effect on mEPSC frequency at 25 nM” value ([1]; 25nM sAPPα) read?
Its value is “already apparent at 25nM”.

What about the “effect on mEPSC amplitude” value ([1]; 250 nM sAPPα (Fc-tag removed), acute) of the same molecule?
Its value is “without affecting mEPSC amplitude”.

And the “reduction of mEPSC frequency” value ([1]; 250 nM sAPPα (Fc-tag removed), acute, n=13 cells)?
The value was 39 ± 5%.

What about the “binding of sAPPα to sushi 1 (biolayer interferometry)” value (GABABR1a sushi 1) of the same molecule?
Its value is “sushi 1 peptide was sufficient for binding sAPPα”.

And the Kd ([7]; read-out: dissociation constant (KD) for sAPPα-sushi 1, purified proteins, Fc-tag enzymatically removed from both)?
Its Kd is 431 nM.

And the “rescue of spine density defects” value (App KO mice; ref [20])?
Its value is “sufficient to rescue synaptic defects in App KO mice, including defects in spine density”.

And the “rescue of LTP defects” value (App KO mice; ref [21], [22])?
Its value is “sufficient to rescue synaptic defects in App KO mice”.

And the “rescue of spatial learning defects” value (App KO mice; ref [21])?
Its value is “sufficient to rescue synaptic defects in App KO mice”.

What about the “paired-pulse ratio (PPR)” value [5] of the same molecule?
Its value is “increased PPR for each frequency”.

And the “decrease of slope of the input/output (i/o) curve” value [5, 13]?
The value was 23%.

What about the fEPSP amplitude [5, 13] of the same molecule?
The fEPSP amplitude was “reduced fEPSP amplitude”.

What about the “effect on mIPSC frequency in neurons lacking APP” value ([2]; sAPPα, neurons lacking APP) of the same molecule?
Its value is “still reduced mEPSC and mIPSC frequency”.

And the “effect on mEPSC frequency in neurons lacking APP” value ([3]; sAPPα, neurons lacking APP)?
Its value is “still reduced mEPSC and mIPSC frequency”.

What about the “reduction of total presynaptic strength (S = ΔF × D)” value ([6]; 1 μM sAPPα, FM1-43 loading/unloading, n=8 experiments, P < 0.001) of the same molecule?
The value was 57 ± 7%.

And the “total presynaptic strength (S = ΔF × D), dose dependence” value ([6]; FM1-43 loading/unloading, sAPPα Fc-tag enzymatically removed, N=5-8)?
Its value is “decreased the total presynaptic strength”.

And the “effect on LTP” value [8]?
Its value is “an enhancement of LTP”.

And the “effect on synaptic activity” value [8]?
Its value is “a reduction in synaptic activity”.

What about the “reduction of mIPSC frequency” value ([4]; 250 nM sAPPα, n=13 cells) of the same molecule?
Its value is 44 ± 5%.

What about the “reduction in mIPSC amplitude” value ([4]; sAPPα, acute (250 nM)) of the same molecule?
Its value is 14%.

With C[C@H](NC[C@H](O)CP(=O)(O)Cc1ccccc1)c1ccc(Cl)c(Cl)c1 [CGP55845, reference compound] as the molecule, how does the “effect of CGP55845 pretreatment on APP 17mer reduction of mEPSC frequency” value ([1]; CGP55845 5μM, 17mer 250 nM, n=16, N=3 (without CGP n=14, N=3)) read?
Its value is “blocks this effect”.

What about the “effect of CGP55845 pretreatment on sAPPα effect on mIPSC frequency” value ([4]; CGP55845 5 μM, pretreatment) of the same molecule?
Its value is “blocked by pretreatment”.

Which results are given for C[C@H](NC[C@H](O)CP(=O)(O)CC1CCCCC1)c1ccc(Cl)c(Cl)c1 [CGP54626, reference compound]?
effect of CGP54626 on sAPPα-mediated decrease in i/o slope ([5]; CGP54626 10 μM, preincubation of slices): abolished the sAPPα-mediated decrease in the slope of the i/o curve; effect of CGP54626 on sAPPα-induced decrease of presynaptic strength ([6]; CGP54626 10μM, N=8): occluded

With B1 as the molecule, how does the “effect on mEPSC frequency” value [1] read?
Its value is “did not reduce mEPSC frequency”.

What about the “reduction in mIPSC frequency by sAPLP1” value ([4]; sAPLP1, acute, n=17 cells, P < 0.05) of the same molecule?
The value was 17 ± 9%.

Which Kd [9] does the source give for B2 here?
The Kd was 810 nM.

For B3, which Kd [10] is on record?
The Kd was 431 nM.

For B4, which “blocking of sAPPα-Fc binding to GABABR1a-expressing cells” value [11] is on record?
Its value is “blocked binding of sAPPα-Fc to GABABR1a-expressing cells”.

Which Kd [9] does the source give for B5 here?
Its Kd is 2300 nM.

Reference: article PMC6366617 (Science (New York, N.Y.), 2019)
